The target in data set [1] is T1, DNA topoisomerase 1 (Homo sapiens) (UniProt P11387).
T1 sequence (whole entry): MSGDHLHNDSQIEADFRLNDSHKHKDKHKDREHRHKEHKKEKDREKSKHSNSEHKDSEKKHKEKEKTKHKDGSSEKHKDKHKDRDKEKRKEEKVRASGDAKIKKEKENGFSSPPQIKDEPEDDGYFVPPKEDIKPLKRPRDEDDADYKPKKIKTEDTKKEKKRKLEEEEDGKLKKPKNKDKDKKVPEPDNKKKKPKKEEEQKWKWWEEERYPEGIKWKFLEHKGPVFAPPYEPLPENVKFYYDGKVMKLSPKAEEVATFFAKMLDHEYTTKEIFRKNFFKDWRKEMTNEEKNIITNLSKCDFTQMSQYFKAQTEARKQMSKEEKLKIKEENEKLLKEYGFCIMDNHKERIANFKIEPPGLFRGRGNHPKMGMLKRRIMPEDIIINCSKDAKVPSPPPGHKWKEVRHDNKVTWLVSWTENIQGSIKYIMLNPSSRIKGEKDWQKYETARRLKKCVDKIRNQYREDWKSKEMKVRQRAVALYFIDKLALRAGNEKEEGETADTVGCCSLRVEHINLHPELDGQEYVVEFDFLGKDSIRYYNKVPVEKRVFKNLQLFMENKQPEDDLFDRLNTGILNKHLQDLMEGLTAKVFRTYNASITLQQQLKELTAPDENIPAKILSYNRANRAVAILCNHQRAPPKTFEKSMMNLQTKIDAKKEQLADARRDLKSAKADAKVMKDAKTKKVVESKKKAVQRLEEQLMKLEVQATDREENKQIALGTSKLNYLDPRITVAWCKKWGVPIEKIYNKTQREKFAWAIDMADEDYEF
Put plainly: Inhibition of human recombinant Top1-mediated DNA cleavage after 20 mins by […] analysis relative to camptothecin. Details: concentration or dose not given beside the values. Summed up: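 Baculovirus-purified human recombinant Top1 with ~2 nM 117-bp oligonucleotide, 3′-end 32P-labelled. Compounds at 0.1–100 μM, room temperature 20 min, stopped with 0.5% SDS. 20% denaturing PAGE, phosphorimaging. Cleavage graded against 1 μM camptothecin.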

The next data set deals with DU-145. Put plainly: Antiproliferative activity against human DU145 cells. In kind it is functional. Summed up:
(§1)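 NCI-60 human tumour cell line panel. Initial one-dose pre-screen at 10−5 molar, then five concentrations from 10−8 to 10−4 molar. GI50 taken as the concentration giving 50% growth inhibition.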

Another data set has as its system MCF7. Put plainly: Antiproliferative activity against human MCF7 cells. Type of data set: functional. Summed up: as §1
The subject of the next data set is SN12C. As to the kind of experiment: Antiproliferative activity against human SN12C cells. Type of data set: functional. A digest of the protocol: as §1
Another data set has as its system UACC-62. Put plainly: Antiproliferative activity against human UACC62 cells. Type of data set: functional. A digest of the protocol:
as §1

The test system of another data set is OVCAR-3. Put plainly: Antiproliferative activity against human OVCAR3 cells. Type of data set: functional. A digest of the protocol: as §1
Another data set relates to SF-539. Put plainly: Antiproliferative activity against human SF539 cells. In kind it is functional. Summed up:
as §1

A further data set relates to HCT-116. Put plainly: Antiproliferative activity against human HCT116 cells. In kind it is functional. Summed up:
as §1

A further data set concerns HOP-62. Put plainly: Antiproliferative activity against human HOP62 cells. In kind it is functional. A digest of the protocol:
as §1

In data set [2] the test system is Liver microsomes. As to the kind of experiment: Drug metabolism in human liver microsomes assessed as formation of 5,6-Dihydro-3-hydroxy-2-methoxy-8,9-methylenedioxy-6-3- [(morpholino)propyl)]-5,11-dioxo-11H-indeno[1,2-c]- isoquinoline at 10 uM after 60 mins in presence of NADPH. The settings on record: 1 h. In kind it is ADME, Microsome. Summed up: (§2)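 Substrate at 10 μM with pooled human liver microsomes (15 donors, mixed gender; 1 mg/mL protein) in 50 mM phosphate, pH 7.4, 37 °C. After 5 min preincubation, 1 mM NADPH started a 60 min reaction. Stopped on ice with acidified acetonitrile; supernatant dried, redissolved, LC-MS and LC-MS/MS. Controls lacked microsomes or NADPH.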

In data set [3] the test system is Liver microsomes. Put plainly: Drug metabolism in human liver microsomes assessed as formation of 8,9-Dihydroxy-2,3-dimethoxy-6-(3-morpholinopropyl)-5Hindeno[ 1,2-c]isoquinoline-5,11(6H)-dione at 10 uM after 60 mins in presence of NADPH. In kind it is ADME, Microsome. The following applies: 1 h. A digest of the protocol:
as §2

Data set [4] relates to Liver microsomes. Put plainly: Drug metabolism in human liver microsomes assessed as formation of 5,6-Dihydro-3-hydroxy-6-3-(1H-imidazol-1-yl)propyl)-2-methoxy- 8,9-methylenedioxy-5,11-dioxo-11H-indeno[1,2-c]- isoquinoline at 10 uM after 60 mins in presence of NADPH. Type of data set: ADME, Microsome. Summed up: as §2
Data set [5] concerns Liver microsomes. As to the kind of experiment: Drug metabolism in human liver microsomes assessed as formation of 6-(3-(1H-Imidazol-1-yl)propyl)-8,9-dihydroxy-2,3-dimethoxy-5H-indeno[1,2-c]isoquinoline-5,11(6H)-dione at 10 uM after 60 mins in presence of NADPH. In kind it is ADME, Microsome. Summed up: as §2

Calls of active or inactive are those of the source. The rule behind the calls is not given here.

A word on the inhibition: it is the share of the control response that was lost under treatment. A word on the GI50: it is the concentration giving 50% growth inhibition.

Take `COc1cc2c(cc1O)-c1c(c3cc(OC)c(OC)cc3c(=O)n1CCCN1CCOCC1)C2=O`: the inhibition in [1] was 75%. The 50% growth inhibitory concentration (GI50) in the data set on DU-145 is 0.204 µM; with MCF7, 0.03 µM; in the data set with SN12C, 0.191 µM; in the data set on UACC-62, 0.07 µM; with OVCAR-3 it was 8.32 µM; with SF-539, 0.282 µM. Besides, the concentration for 50% growth inhibition (GI50) was found to be 2.34 µM in the data set with HCT-116 and 0.18 µM with HOP-62.

As to `COc1cc2c(=O)n(CCCN3CCOCC3)c3c(c2cc1O)C(=O)c1cc2c(cc1-3)OCO2`, the inhibition in data set [1] was found to be 50%. Moreover, the GI50 in the data set on DU-145 was 0.257 µM; in the data set on MCF7, 0.144 µM; in the data set on SN12C, 0.195 µM; in the data set on UACC-62, 0.282 µM; in the data set with OVCAR-3 it was 0.871 µM; with SF-539 it was 0.335 µM. Further, the GI50 is 0.279 µM in the data set with HCT-116 and 0.257 µM in the data set on HOP-62.

Consider `COc1cc2c3c(n(CCCN4CCOCC4)c(=O)c2cc1OC)-c1cc2c(cc1C3=O)OCO2` [INDOTECAN], for which the Drug metabolism result with Liver microsomes [2] and in the data set on Liver microsomes [3] was “Active” throughout.

In the case of `COc1cc2c3c(n(CCCn4ccnc4)c(=O)c2cc1OC)-c1cc2c(cc1C3=O)OCO2` [INDIMITECAN], the Drug metabolism entry in the data set with Liver microsomes [4] and in the data set on Liver microsomes [5] was “Active” in each case.

Regarding `COc1cc2c3c(n(CCCN4CCOCC4)c(=O)c2cc1OC)-c1cc2c(cc1C3O)OCO2` (centres undefined), in data set [1], the inhibition is 50%. Besides, the GI50 amounted to 2.63 µM with DU-145; 0.646 µM in the data set on MCF7; 3.39 µM with SN12C; 0.776 µM in the data set with UACC-62; 4.79 µM in the data set on OVCAR-3; 2.4 µM with SF-539. The 50% growth inhibitory concentration (GI50) with HCT-116 turned out to be 2.4 µM; in the data set on HOP-62, 2.09 µM.

For the compound `COc1cc2c(cc1O)-c1c(c3cc(OC)c(OC)cc3c(=O)n1CCCn1ccnc1)C2=O`, in data set [1], the inhibition was 50%. Besides, the GI50 is more than 100 µM with DU-145; 0.05 µM in the data set on MCF7; 0.331 µM with UACC-62; more than 100 µM in the data set with OVCAR-3; more than 100 µM with HCT-116; more than 100 µM in the data set on HOP-62.

Regarding `COc1cc2c3c(n(CCCn4ccnc4)c(=O)c2cc1O)-c1cc2c(cc1C3=O)OCO2`, in data set [1], the inhibition result was “Active”. In addition, the GI50 is less than 0.01 µM in the data set on DU-145; less than 0.01 µM with MCF7; less than 0.01 µM in the data set with SN12C; less than 0.01 µM with UACC-62; 0.03 µM in the data set on OVCAR-3; less than 0.01 µM with SF-539. Further, the GI50 with HCT-116 and in the data set on HOP-62 was less than 0.01 µM in each case.

As to `COc1cc2c3c(n(CCCN4CCOCC4)c(=O)c2cc1O)-c1cc2c(cc1C3=O)OCO2`, the inhibition in data set [1] came out at 75%. The GI50 was less than 0.01 µM in the data set with DU-145; less than 0.01 µM in the data set with MCF7; less than 0.01 µM in the data set with SN12C; less than 0.01 µM in the data set with UACC-62; 0.03 µM in the data set on OVCAR-3; less than 0.01 µM in the data set on SF-539. For the same compound, the 50% growth inhibitory concentration (GI50) with HCT-116 worked out at 0.02 µM; in the data set on HOP-62, 0.01 µM.

For `COc1cc2c3c(n(CCCn4ccnc4)c(=O)c2cc1OC)-c1cc2c(cc1C3O)OCO2` (centres undefined), the inhibition in data set [1] was determined as 50%. Further, the concentration for 50% growth inhibition (GI50) worked out at 0.407 µM in the data set with DU-145; 0.427 µM with MCF7; 0.501 µM with SN12C; 0.372 µM with UACC-62; 1.95 µM in the data set on OVCAR-3; 0.479 µM in the data set on SF-539. Besides, the values for the concentration for 50% growth inhibition (GI50) with HCT-116 and in the data set with HOP-62 were 1.35 µM and 0.549 µM, respectively.

On to `COc1cc2c(=O)n(CCCn3ccnc3)c3c(c2cc1O)C(=O)c1cc2c(cc1-3)OCO2`, for which the inhibition result in [1] was “Active”. Also, the GI50 with DU-145 was less than 0.01 µM; in the data set with SN12C it was less than 0.01 µM; in the data set on UACC-62, 0.03 µM; in the data set with OVCAR-3, 0.07 µM; in the data set on SF-539 it was less than 0.01 µM; with HCT-116, 0.02 µM. Also, in the data set with HOP-62, the GI50 was less than 0.01 µM.

As to `COc1cc2c(cc1O)C(=O)c1c-2n(CCCN2CCOCC2)c(=O)c2cc(OC)c(OC)cc12`, the inhibition result in data set [1] was “Active”. Moreover, the concentration for 50% growth inhibition (GI50) with DU-145 was determined as 0.02 µM; with MCF7, 0.02 µM; with SN12C, 0.02 µM; in the data set on UACC-62, 0.02 µM; in the data set with OVCAR-3, 0.03 µM; with SF-539, 0.02 µM. The 50% growth inhibitory concentration (GI50) was 0.03 µM in the data set with HCT-116 and 0.02 µM in the data set on HOP-62.

Regarding `COc1cc2c3c(n(CCCN4CCOCC4)c(=O)c2cc1OC)-c1cc(O)c(O)cc1C3=O`, the inhibition result in data set [1] was “Active”. Also, the 50% growth inhibitory concentration (GI50) with DU-145 turned out to be 0.49 µM; in the data set on MCF7 it was 0.05 µM; in the data set with SN12C, 0.065 µM; in the data set with UACC-62, 0.078 µM; in the data set with OVCAR-3, 0.501 µM; with SF-539, 0.148 µM. The values for the 50% growth inhibitory concentration (GI50) in the data set on HCT-116 and in the data set with HOP-62 were 0.407 µM and 0.371 µM, respectively.

As to `COc1cc2c3c(n(CCCn4ccnc4)c(=O)c2cc1OC)-c1cc(O)c(O)cc1C3=O`, the inhibition in data set [1] was found to be 50%. For the same compound, the concentration for 50% growth inhibition (GI50) in the data set on DU-145 is 0.1 µM; with MCF7, 0.02 µM; with SN12C it was 0.03 µM; with UACC-62, less than 0.01 µM; in the data set with OVCAR-3, 0.407 µM; in the data set with SF-539, 0.01 µM. Further, the GI50 came out at 0.229 µM in the data set with HCT-116 and 0.04 µM in the data set on HOP-62.

For `COc1cc2c(cc1O)C(=O)c1c-2n(CCCn2ccnc2)c(=O)c2cc(OC)c(OC)cc12`, the inhibition entry in [1] was “Active”. The GI50 in the data set with DU-145 is less than 0.01 µM; in the data set with MCF7, less than 0.01 µM; with SN12C, less than 0.01 µM; in the data set with UACC-62 it was less than 0.01 µM; in the data set with OVCAR-3, 0.02 µM; in the data set on SF-539, less than 0.01 µM. Moreover, the GI50 in the data set with HCT-116 and with HOP-62 was less than 0.01 µM throughout.

The values are drawn from ChEMBL document CHEMBL2177018, “Identification, synthesis, and biological evaluation of metabolites of the experimental cancer treatment drugs indotecan (LMP400) and indimitecan (LMP776) and investigation of isomerically hydroxylated indenoisoquinoline analogues as topoisomerase I poisons” (J Med Chem, 2012).
